# Data as given in ChEMBL document CHEMBL1165943, “Design and synthesis of new anticancer pyrimidines with multiple-kinase inhibitory effect” (Bioorg Med Chem, 2010).
# What was measured:
# Format in all cases: functional
# [1] = tested on: U-251; assay: Cytotoxicity against human U251 cells assessed as cell growth at 10 uM; conditions: Homo sapiens, U-251; read-out: Activity
# In short: (§1)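 Single-dose screen at 10 μM across the 60-cell-line panel. Cells grown in RPMI 1640 with 5% FBS and 2 mM L-glutamine, seeded at 5,000–40,000 cells/well according to doubling time, and treated 24 h later. Exposure lasted 48 h at 37 °C, 5% CO₂. Adherent cells were fixed with cold TCA, suspension cells were fixed settled, and both were stained with SRB and read at 515 nm. Growth % was recorded, with inhibition % = 100 − growth %.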
# [2] = tested on: NCI-H322M; assay: Cytotoxicity against human NCI-H322M cells assessed as cell growth at 10 uM; conditions: Homo sapiens, NCI-H322M; read-out: Activity; in short: as §1
# [3] = tested on: UACC-257; assay: Cytotoxicity against human UACC257 cells assessed as cell growth at 10 uM; conditions: Homo sapiens, UACC-257; read-out: Activity; in short: as §1
# [4] = tested on: OVCAR-3; assay: Cytotoxicity against human OVCAR-3 cells assessed as cell growth at 10 uM; conditions: Homo sapiens, OVCAR-3; read-out: Activity; in short: as §1
# [5] = tested on: PC-3; assay: Cytotoxicity against human PC3 cells assessed as cell growth at 10 uM; conditions: Homo sapiens, PC-3; read-out: Activity; in short: as §1
# [6] = tested on: SK-OV-3; assay: Cytotoxicity against human SKOV3 cells assessed as cell growth at 10 uM; conditions: Homo sapiens, SK-OV-3; read-out: Activity; in short: as §1
# [7] = tested on: Malme-3M; assay: Cytotoxicity against human MALME-3M cells assessed as cell growth at 10 uM; conditions: Homo sapiens, Malme-3M; read-out: Activity; in short: as §1
# [8] = tested on: OVCAR-4; assay: Cytotoxicity against human OVCAR4 cells assessed as cell growth at 10 uM; conditions: Homo sapiens, OVCAR-4; read-out: Activity; in short: as §1
# [9] = tested on: EKVX; assay: Cytotoxicity against human EKVX cells assessed as cell growth at 10 uM; conditions: Homo sapiens, EKVX; read-out: Activity
# In short: (§2)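 Single-concentration screen at 10 μM across the 60-cell-line panel (nine tissue types); growth percentage recorded per cell line, with inhibition taken as 100 minus growth percentage.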
# [10] = tested on: SK-MEL-5; assay: Cytotoxicity against human SK-MEL-5 cells assessed as cell growth at 10 uM; conditions: Homo sapiens, SK-MEL-5; read-out: Activity; in short: as §1
# [11] = tested on: SF-295; assay: Cytotoxicity against human SF295 cells assessed as cell growth at 10 uM; conditions: Homo sapiens, SF-295; read-out: Activity; in short: as §1
# [12] = tested on: BT-549; assay: Cytotoxicity against human BT549 cells assessed as cell growth at 10 uM; conditions: Homo sapiens, BT-549; read-out: Activity; in short: as §2
# [13] = tested on: OVCAR-8; assay: Cytotoxicity against human OVCAR8 cells assessed as cell growth at 10 uM; conditions: Homo sapiens, OVCAR-8; read-out: Activity; in short: as §1
# [14] = tested on: MOLT-4; assay: Cytotoxicity against human MOLT4 cells assessed as cell growth at 10 uM; conditions: Homo sapiens, MOLT-4; read-out: Activity; in short: as §1
# [15] = tested on: HCT-15; assay: Cytotoxicity against human HCT15 cells assessed as cell growth at 10 uM; conditions: Homo sapiens, HCT-15; read-out: Activity; in short: as §2
# [16] = tested on: LOX IMVI; assay: Cytotoxicity against human LOXIMVI cells assessed as cell growth at 10 uM; conditions: Homo sapiens, LOX IMVI; read-out: Activity; in short: as §1
# [17] = tested on: UO-31; assay: Cytotoxicity against human UO31 cells assessed as cell growth at 10 uM; conditions: Homo sapiens, UO-31; read-out: Activity; in short: as §1
# [18] = tested on: OVCAR-5; assay: Cytotoxicity against human OVCAR5 cells assessed as cell growth at 10 uM; conditions: Homo sapiens, OVCAR-5; read-out: Activity; in short: as §1
# [19] = tested on: NCI-H23; assay: Cytotoxicity against human NCI-H23 cells assessed as cell growth at 10 uM; conditions: Homo sapiens, NCI-H23; read-out: Activity; in short: as §1
# [20] = tested on: TK-10; assay: Cytotoxicity against human TK10 cells assessed as cell growth at 10 uM; conditions: Homo sapiens, TK-10; read-out: Activity; in short: as §1
# [21] = tested on: KM12; assay: Cytotoxicity against human KM12 cells assessed as cell growth at 10 uM; conditions: Homo sapiens, KM12; read-out: Activity; in short: as §1
# [22] = tested on: HCC 2998; assay: Cytotoxicity against human HCC2998 cells assessed as cell growth at 10 uM; conditions: Homo sapiens, HCC 2998; read-out: Activity; in short: as §2
# [23] = tested on: K562; assay: Cytotoxicity against human K562 cells assessed as cell growth at 10 uM; conditions: Homo sapiens, K562; read-out: Activity; in short: as §1
# [24] = Growth inhibition of human NCI60 cells at 10 uM after 48 hrs by sulforhodamine B assay relative to control; conditions: Homo sapiens, NCI60, 48 h; read-out: GI
# In short: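 Single 10 µM dose across the 60-line panel for 48 h, with the same culture, TCA fixation and SRB 515 nm read-out. Inhibition % = 100 − growth %, given as the mean over the 60 cell lines.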
# [25] = tested on: SF-539; assay: Cytotoxicity against human SF539 cells assessed as cell growth at 10 uM; conditions: Homo sapiens, SF-539; read-out: Activity; in short: as §1
# [26] = tested on: MDA-MB-468; assay: Cytotoxicity against human MDA-MB-468 cells assessed as cell growth at 10 uM; conditions: Homo sapiens, MDA-MB-468; read-out: Activity; in short: as §1
# [27] = tested on: ACHN; assay: Cytotoxicity against human ACHN cells assessed as cell growth at 10 uM; conditions: Homo sapiens, ACHN; read-out: Activity; in short: as §2
# [28] = tested on: CAKI-1; assay: Cytotoxicity against human Caki1 cells assessed as cell growth at 10 uM; conditions: Homo sapiens, CAKI-1; read-out: Activity; in short: as §2
# [29] = tested on: NCI-H522; assay: Cytotoxicity against human NCI-H522 cells assessed as cell growth at 10 uM; conditions: Homo sapiens, NCI-H522; read-out: Activity; in short: as §1
# [30] = tested on: A498; assay: Cytotoxicity against human A498 cells assessed as cell growth at 10 uM; conditions: Homo sapiens, A498; read-out: Activity; in short: as §2
# [31] = tested on: NCI-H226; assay: Cytotoxicity against human NCI-H226 cells assessed as cell growth at 10 uM; conditions: Homo sapiens, NCI-H226; read-out: Activity; in short: as §1
# [32] = tested on: 786-0; assay: Cytotoxicity against human 786-0 cells assessed as cell growth at 10 uM; conditions: Homo sapiens, 786-0; read-out: Activity; in short: as §2
# [33] = tested on: SF-268; assay: Cytotoxicity against human SF268 cells assessed as cell growth at 10 uM; conditions: Homo sapiens, SF-268; read-out: Activity; in short: as §1
# [34] = tested on: HCT-116; assay: Cytotoxicity against human HCT116 cells assessed as cell growth at 10 uM; conditions: Homo sapiens, HCT-116; read-out: Activity; in short: as §2
# [35] = tested on: NCI-H460; assay: Cytotoxicity against human NCI-H460 cells assessed as cell growth at 10 uM; conditions: Homo sapiens, NCI-H460; read-out: Activity; in short: as §1
# [36] = tested on: HL-60(TB); assay: Cytotoxicity against human HL-60(TB) cells assessed as cell growth at 10 uM; conditions: Homo sapiens, HL-60; read-out: Activity
# In short: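 Single-concentration 10 µM screen of HL-60(TB) within the 60-line panel, grown in RPMI 1640 with 5% FBS. The drug from DMSO stock is incubated 48 h at 37 °C, settled cells are TCA-fixed and SRB-stained, and absorbance is read at 515 nm. Percent growth is reported, and inhibition % is taken as 100 minus growth %.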
# [37] = tested on: DU-145; assay: Cytotoxicity against human DU145 cells assessed as cell growth at 10 uM; conditions: Homo sapiens, DU-145; read-out: Activity; in short: as §2
SMILES,growth at 10 µM [1] [%],growth at 10 µM [2] [%],growth at 10 µM [3] [%],growth at 10 µM [4] [%],growth at 10 µM [5] [%],growth at 10 µM [6] [%],growth at 10 µM [7] [%],growth at 10 µM [8] [%],growth at 10 µM [9] [%],growth at 10 µM [10] [%],growth at 10 µM [11] [%],growth at 10 µM [12] [%],growth at 10 µM [13] [%],growth at 10 µM [14] [%],growth at 10 µM [15] [%],growth at 10 µM [16] [%],growth at 10 µM [17] [%],growth at 10 µM [18] [%],growth at 10 µM [19] [%],growth at 10 µM [20] [%],other results
CC(=O)c1ccccc1-c1ccc(-c2ccnc(NC(=O)Nc3cc(N4CCOCC4)cc(C(F)(F)F)c3)n2)cn1,56.4,90.1,65.1,123,71.3,71.5,24.8,27.5,88.2,43.2,74.8,51.7,43,87.1,84.2,44.7,92.1,102,58.5,47.8,growth at 10 µM [21]: 90.4%; growth at 10 µM [22]: 106%; growth at 10 µM [23]: 83.3%; inhibition of growth at 10 µM [24]: 38.4%; growth at 10 µM [25]: 44.3%; growth at 10 µM [26]: 82.1%; growth at 10 µM [27]: 45.7%; growth at 10 µM [28]: 83.5%; growth at 10 µM [29]: 60.2%; growth at 10 µM [30]: 107%; growth at 10 µM [31]: 39.4%; growth at 10 µM [32]: 47.3%; growth at 10 µM [33]: 63.9%; growth at 10 µM [34]: 63%; growth at 10 µM [35]: 87.4%; growth at 10 µM [36]: 95.7%; growth at 10 µM [37]: 45.3%
FC(F)(F)c1cc(Nc2nccc(-c3ccc(-c4ccccc4)nc3)n2)cc(C(F)(F)F)c1,99.1,99.7,113,114,90.3,94.6,123,95,101,102,114,106,94.1,93.4,99.9,98.8,87.2,111,98.5,99.5,growth at 10 µM [21]: 105%; growth at 10 µM [22]: 124%; growth at 10 µM [23]: 91.5%; inhibition of growth at 10 µM [24]: 0.49%; growth at 10 µM [25]: 95.8%; growth at 10 µM [26]: 110%; growth at 10 µM [27]: 96%; growth at 10 µM [28]: 91.6%; growth at 10 µM [29]: 83.3%; growth at 10 µM [30]: 110%; growth at 10 µM [31]: 115%; growth at 10 µM [32]: 101%; growth at 10 µM [33]: 105%; growth at 10 µM [34]: 81.6%; growth at 10 µM [35]: 107%; growth at 10 µM [36]: 113%; growth at 10 µM [37]: 109%
